We go through nine molecules from paper PMC4073670 (Nature, 2011).

Assay [1] deals with ends of K19 fibers. Description: Nanogold localization to fiber ends, electron microscopy blind counting. In kind it is binding, human. To be noted: for nanogold at fiber ends, significance vs nanogold alone: z-test versus unconjugated nanogold. The method, boiled down:
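Cys-GGG-extended D-peptides were coupled to monomaleimido nanogold for 1 h at room temperature, and unbound peptide was removed by 10-kDa filtration. Conjugate (10 nM) was incubated 1 h with sonicated, heparin-free K19 fibers (1.67 μM by monomer) in 25 mM MOPS pH 7.2. Gold was enlarged with Goldenhance before EM. Particles within a 15 nm cutoff were scored as end- or side-bound by a blinded microscopist.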

Assay [2] has as its system K19 fibers. The assay is described as follows: Nanogold binding to K19 fibers, electron microscopy blind counting. Details: species or system human. To be noted: z-test versus unconjugated nanogold. An outline of the steps:
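Cys-Gly3-extended test D-peptide or scrambled control (60 nmol) was conjugated to 6 nmol monomaleimido nanogold (1 h, room temperature) and freed of peptide by 10 kDa cut-off. K19 fibers (100 μM K19, 25 μM heparin, overnight at 37°C, pH 7.4) were sonicated and washed. 10 nM conjugate or control was incubated 1 h with 1.67 μM fibers (by monomer) in 25 mM MOPS pH 7.2, then gold-enhanced for EM. Fiber-bound particles were counted blind as end or side.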

In assay [3] the test system is tau K19. The assay is described as follows: Tau K19 inhibition assay. In kind it is biochemical, human. To be noted: equimolar ratio with K19; 50 μM K19, pH 7.4, 37°C, quiescent. The method, boiled down:
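K19 was expressed in E. coli BL21(DE3) with 1 mM IPTG and purified by boiling and cation exchange. Reactions held 50 μM K19 in 250 mM sodium phosphate pH 7.4 with 1 mM DTT, 12.5 μM heparin (6000 MW) and 10 μM ThS. Peptide was added from a 0.5 mM stock. Plates were read every 15 min (ex 440/em 510) at 37°C, quiescent, with 2 s shaking before reads. At least 3 replicates; lag time is the mean threshold-crossing time ± SD.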

Assay [4] concerns soluble VQIVYK. Description: 1H NMR binding to soluble VQIVYK. To be noted: even at 70-fold molar excess of soluble VQIVYK, pH 5.0, 283 K.
Assay [5] has as its system VQIVYK. Description: VQIVYK inhibition assay. It counts as biochemical. To be noted: 25 mM MOPS pH 7.2, 100 μM ThS, room temperature; for VQIVYK fibrillation inhibition, equimolar peptide: equimolar ratio with VQIVYK.
In assay [6] the test system is tau K19. Description: Electron microscopy of K19 fibrillation. It counts as biochemical, human. To be noted: incubation with peptide; negative stain, 1% uranyl acetate. An outline of the steps:
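Recombinant K19 (E. coli BL21(DE3); boiled lysate, cation exchange) was incubated at 50 μM with peptide. Buffer was 250 mM sodium phosphate pH 7.4 with 1 mM DTT, 12.5 μM heparin and 10 μM ThS, held quiescent at 37°C. Samples were spotted on glow-discharged carbon/formvar copper grids for 3 min, rinsed with water, stained with 1% uranyl acetate for 90 s, and imaged by TEM.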

Assay [7] relates to tau segment VQIVYK, and the K12 and K19 tau constructs. The assay is described as follows: Fibrillation of tau segment VQIVYK and tau constructs K12 and K19. It counts as biochemical, human. The method, boiled down: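 Un-seeded ThS fibrillation with peptides at specified molar ratios. For K12/K19: 50 μM protein, 250 mM phosphate pH 7.4, 1 mM DTT, 12.5 μM heparin, 10 μM ThS, 37°C; K12 shaken at 900 rpm, K19 quiescent; read every 15 min (ex 440/em 510). For VQIVYK: 25 mM MOPS pH 7.2 with PTFE beads, room temperature, read every 2 min. At least 3 replicates; lag time is the mean time to cross a threshold.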

Assay [8] addresses tau fiber elongation (Homo sapiens, UniProt P10636). Description: Tau fibrillation kinetic analysis. In kind it is biochemical. The conditions noted are these: increasing concentrations of inhibitor peptide. An outline of the steps: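 Nucleation (k1) and propagation (k2) rates were fitted from the ThS fibrillation traces of the tau construct assays. The fit used the Finke-Watzky 2-step form, with plateau values fixed first and the remaining parameters fitted by non-linear least-squares regression.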

Assay [9] deals with VQIVYK fibers. The assay is described as follows: 1H NMR binding to VQIVYK fibers.
Assay [10] deals with amyloid beta(1-42). The assay is described as follows: Amyloid beta fibrillation assay. It counts as biochemical. To be noted: 11.5 μM Aβ1-42, 11.5 μM D-TLKIVW, 10 μM ThT, 100 mM Bicine pH 9.1, 37°C, 4 replicates. An outline of the steps: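 Aβ1-42 was diluted to 0.2 mg/ml in 50 mM NH4OH and 0.2 μm filtered. Final mix: 11.5 μM Aβ1-42, 10 μM ThT, 23 mM NH4OH, 100 mM Bicine pH 9.1, with or without 11.5 μM test D-peptide. Four replicates were run at 37°C with continuous 960 rpm shaking (1 mm diameter), reading ThT every minute at Ex 444/Em 482.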

In assay [11] the test system is tau K12. Description: Tau K12 inhibition assay, un-seeded. The conditions noted are these: 50 μM K12, pH 7.4, 37°C. In kind it is biochemical, human.
Assay [12] relates to HIV-1 infection of TZM-bl cells. The assay is described as follows: Effect of WW61 on poly-lysine mediated enhancement of HIV-1 infection. In kind it is cell-based. The conditions noted are these: poly-lysine/WW61 100, 20, 4, 0.8, 0.16, 0.032, 0.064 and 0 μg/ml during preincubation with virus. The method, boiled down:
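The HIV-1 CCR5-tropic molecular clone came from 293T transfection, with p24 by ELISA. Poly-lysine was mixed 1:1 with test compound. 5-fold dilutions (100, 20, 4, 0.8, 0.16, 0.032, […], 0 μg/ml) were preincubated with an equal volume of virus for 5 min at room temperature. Of each, 20 μl went onto 180 μl TZM-bl cells (LTR-lacZ). β-galactosidase in lysates was read 2 days later by luminescence (RLU/s).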

The test system is the same in assay [13]. Description: Effect of WW61, GIHKQK and PYKLWN on HIV-1 infection. To be noted: 150, 30, 6, 1.2 and 0 μg/ml during preincubation with virus. In kind it is cell-based.
Assay [14] concerns the target T1, tau VQIVYK segment fibers (Homo sapiens).
T1 chain: VQIVYK
Description: NMR.

Where “and” joins values, the source holds several entries; their conditions need not be identical. Identical values can stand only once. Square brackets hold non-standard residues; d marks the D form. Ends that are not written are not given here.

As a reminder, the Kd is a measure of binding affinity in units of concentration. Lower therefore signals tighter binding.

tau fiber elongation, sequence (P10636 186-283 isoform P10636-2 limits assumed): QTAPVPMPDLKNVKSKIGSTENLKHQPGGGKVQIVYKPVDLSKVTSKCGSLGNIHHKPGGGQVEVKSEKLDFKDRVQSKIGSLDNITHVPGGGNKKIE

On to CGGG-(D)-LKTWIV [nanogold-D-LKTWIV], for which the “nanogold at fiber ends, significance vs nanogold alone” value in assay [1] is given as “does not differ significantly from nanogold alone”. In assay [2], the “nanogold bound to fibers, significance vs nanogold alone” value is “does not differ significantly from nanogold alone”.
CGGG-(D)-TLKIVW [nanogold-D-TLKIVW]: in assay [1] (n = 86, 10 nM conjugate, 1.67 μM K19 fibers, pH 7.2, 1 hour), the “number of fiber-bound nanogold particles localizing to fiber ends (xend), n = 86” value came to 49. In addition, in [1], the “nanogold at fiber ends, significance vs nanogold alone” value was “significantly different from nanogold alone”. Moreover, the “nanogold bound to fibers, significance vs nanogold alone” value in assay [2] is recorded as “significantly different from nanogold alone”.
Take D-LKTWIV: the “K19 fibrillation inhibition, equimolar peptide” value (“K19 fibrillation inhibition” below) in assay [3] was “little inhibitory effect”. The “change in indole proton chemical shift with soluble VQIVYK” value in assay [4] was “Only a slight change in the chemical shifts”. Besides, the “VQIVYK fibrillation inhibition, equimolar peptide” value (“VQIVYK fibrillation inhibition” for short) in [5] is “little inhibitory effect”.
In the case of D-TIKWVL, the “K19 fibrillation inhibition” value in [3] is “little inhibitory effect”. In addition, the “VQIVYK fibrillation inhibition” value in assay [5] is given as “little inhibitory effect”.
As to D-TIWKVL, the “K19 fibrillation inhibition” value in assay [3] is recorded as “little inhibitory effect”. Further, the “VQIVYK fibrillation inhibition” value in assay [5] is reported as “little inhibitory effect”.
Regarding D-TLKIVW, the “K19 fibrillation by electron microscopy” value in assay [6] is recorded as “prevents K19 fibrillation”. In assay [7] (un-seeded reactions), the “lag time in un-seeded reactions” value was “large increase in lag time”. Besides, the fiber elongation rate result in assay [8] is “fiber elongation rate decreases in the presence of increasing concentrations of inhibitor peptide”. For the same molecule, the “change in indole proton chemical shift with soluble VQIVYK” value in assay [4] was “Only a slight change in the chemical shifts”. In addition, the “estimated affinity constant for fibers” value in assay [9] (1H NMR, 500 MHz, fibers containing 0 to 1500 μM VQIVYK monomers) was “low micromolar range”. The “standard free binding energy (ΔGbinding)” value in assay [9] (from apparent Kd of 2 μM, VQIVYK fibers) was ~ 7.4 kcal/mol and 7.4 kcal/mol. Besides, in assay [10], the “block of amyloid beta fibrillation” value is “unable to block the fibrillation of amyloid beta”. Moreover, the “delay of K12 fibrillation, five-fold molar excess” value in [11] (five-fold molar excess, some experimental replicates) is recorded as “more than two weeks in some experimental replicates”. The “K12 fiber formation delay, sub-equimolar peptide” value in [11] (sub-equimolar concentration relative to K12) is “delays fiber formation even at sub-equimolar concentration”. Further, the “VQIVYK fiber formation delay, sub-equimolar peptide” value in assay [5] (sub-equimolar concentration relative to VQIVYK) is “delays fiber formation even at sub-equimolar concentration”.
H-[W-H-K-chAla-W-hydroxyTic]-OH [WW61]: in [12], the “effect on poly-lysine mediated HIV infectivity” value is “no inhibitory effect on poly-lysine mediated HIV infectivity”. Besides, in [13], the “effect on HIV infectivity in the absence of SEVI” value is “does not affect HIV infectivity”.
L-TLKIVW: in assay [7] (diastereomer compared with D-TLKIVW, ThS fluorescence), the “effectiveness of diastereomer relative to D-TLKIVW” value was “less effective than D-TLKIVW”.
Take [dT][dL][dK][dI][dV][dW] [D-TLKIVW]: the Kd in [14] was roughly 2000 nM.
